Assay type in all cases: functional, Mus musculus
The test system of assay [1] is P388. In words: Antitumor activity was determined against the ip implanted P388 leukemia in mice by percent median survival rate (treated/control) at 133 mg/kg (treatment of 1,5,9qd schedule) dosage; >45.0/11.0. As to conditions: route intraperitoneal. In a few lines: (§1)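 DBA/2J mice, 23-33 g, in groups of 6, were inoculated ip with 1×10^6 P388 cells on day 0. Dosing was ip from 24 h on the stated schedules, in 0.9% NaCl with 0.5% Tween-80 (sonicated solution or suspension). Survival was followed daily until death or 45 days. Median T/C was calculated from survivors per NCI protocols, with ILS = (T/C − 1) × 100.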

Assay [2] concerns P388. In words: Antitumor activity against the ip implanted P388 leukemia in mice expressed as optimal dose (1,5,9qd treatment schedule) required to produce greatest increase in life span was determined. The arrangement: unit: mg/kg. Put shortly: (§2)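 P388 leukemia: 1 × 10^6 cells were given ip on day 0 to DBA/2J mice, groups of 6 (23-33 g). Treatment was ip from 24 h after inoculation, vehicle 0.9% NaCl with 0.5% Tween-80. Mice were observed daily until death or 45 days. Median survival T/C was calculated from survivors per NCI protocols, and ILS = (T/C − 1) × 100. Active range means doses giving ILS ≥25%; optimal dose means greatest ILS.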

Assay [3] relates to L1210. In words: Antitumor activity was determined against the ip implanted L1210 leukemia in mice by change in […] at 400 mg/kg (treatment of 1qd schedule) dosage. The note with it: route intraperitoneal. Put shortly: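 DBA/2J mice, 6 per group (wt 23-28 g), inoculated ip with 1×10^6 L1210 cells on day 0. Treatment was given ip in 0.9% NaCl with 0.5% Tween-80, starting 24 h later. Weight change was taken on day 8. Mice were observed daily until death or 45 days. Median survival T/C and %ILS = (T/C − 1) × 100 came from survivors per NCI protocols, and 45-day survivors were counted.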

Assay [4] concerns P388. In words: Antitumor activity was determined against the ip implanted P388 leukemia in mice by percent increase in life span at 133 mg/kg (treatment of 1,5,9qd schedule) dosage. As to conditions: route intraperitoneal. Put shortly:
as §1

Assay [5] deals with P388. Nature of the assay: Antitumor activity against the ip implanted P388 leukemia in mice expressed as optimal dose (1 qd treatment schedule) required to produce greatest increase in life span was determined. In a few lines: as §2
The subject of assay [6] is L1210. In words: Antitumor activity was determined against the ip implanted L1210 leukemia in mice by 45-day survivors in mice at 400 mg/kg (treatment of 1qd schedule) dosage. As to conditions: route intraperitoneal. Put shortly: (§3)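 DBA/2J mice in groups of 6 (wt 23-28 g) were inoculated ip with 1×10^6 L1210 cells on day 0. Dosing was ip from 24 h, in 0.9% NaCl with 0.5% Tween-80 (conjugates sonicated), across a range of doses. Mice were observed daily until death or 45 days. Median T/C was computed from survivors per NCI protocols, and ILS = (T/C − 1)×100.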

Assay [7] concerns L1210. In words: Antitumor activity was determined against the ip implanted L1210 leukemia in mice by percent increase in life span at 400 mg/kg (treatment of 1qd schedule) dosage. The note with it: route intraperitoneal. In a few lines: as §3
In assay [8] the test system is P388. In words: Antitumor activity was determined against the ip implanted P388 leukemia in mice by 45-day survivors in mice at 133 mg/kg (treatment of 1,5,9qd schedule) dosage. As to conditions: route intraperitoneal. In a few lines:
as §1

Assay [9] has as its system L1210. In words: Antitumor activity against the ip implanted L1210 leukemia in mice expressed as optimal dose (1-5qd treatment schedule) required to produce greatest increase in life span was determined. In a few lines:
(§4)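 DBA/2J mice, groups of 6 (23-28 g), were inoculated ip with 1 × 10^6 L1210 cells on day 0. Dosing was ip from 24 h, in 0.9% NaCl with 0.5% Tween-80 (sonicated solution or suspension). Mice were observed daily until death or day 45. Median survival T/C followed NCI protocols, and ILS = (T/C − 1) × 100. Active range means doses giving ILS ≥25%; optimal dose means greatest ILS.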

The test system of assay [10] is L1210. Nature of the assay: Antitumor activity against the ic implanted L1210 lymphoid leukemia in mice expressed as optimal dose (1-5qd treatment schedule) required to produce greatest increase in life span was determined. Put shortly:
(§5)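 DBA/2J mice, groups of 6 (26-32 g), got 1 × 10^5 L1210 cells ic on day 0. Dosing was ip starting 24 h later, as a sonicated solution or suspension in 0.9% NaCl with 0.5% Tween-80, over a wide dose range. Mice were followed daily until death. Median survival T/C was taken from survivors per NCI protocols, and ILS = (T/C − 1) × 100. Active range means doses giving ILS ≥25%; optimal dose means greatest ILS.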

Assay [11] relates to L1210. In words: Antitumor activity against the ip implanted L1210 leukemia in mice expressed as optimal dose (1 qd treatment schedule) required to produce greatest increase in life span was determined. Put shortly: as §4
Assay [12] has as its system P388. In words: Antitumor activity was determined against the ip implanted P388 leukemia in mice by change in […] at 133 mg/kg (treatment of 1,5,9qd schedule) dosage. As to conditions: route intraperitoneal. In a few lines: (§6)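 P388 leukemia, 1×10^6 cells implanted ip on day 0 into DBA/2J mice, groups of 6 (wt 23-33 g). Dosing ip started 24 h post-inoculation, vehicle 0.9% NaCl containing 0.5% Tween-80. Animals were observed daily until death or 45 days. Outputs were weight change, median survival T/C from survivors per NCI protocols, and %ILS = (T/C − 1) × 100.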

Assay [13] has as its system P388. In words: (§7) Antitumor activity against the ip implanted P388 leukemia in mice expressed as optimal dose (1-5qd treatment schedule) required to produce greatest increase in life span was determined. Put shortly: as §2
Assay [14] deals with P388. Nature of the assay: Antitumor activity was determined against the ip implanted P388 leukemia in mice by 45-day survivors in mice at 500 mg/kg (treatment of 1qd schedule) dosage. The note with it: route intraperitoneal. Put shortly: as §1
In assay [15] the test system is P388. In words: Antitumor activity was determined against the ip implanted P388 leukemia in mice by percent increase in life span at 500 mg/kg (treatment of 1qd schedule) dosage. As to conditions: route intraperitoneal. In a few lines:
as §1

The subject of assay [16] is L1210. Nature of the assay: Antitumor activity against ic implanted L1210 lymphoid leukemia in mice expressed as active dose range (1-9qd treatment schedule) required to produce increase in life span by >25% was determined; Range is 100-300. In a few lines: as §5
For assay [17], the system named is P388. Nature of the assay: Antitumor activity was determined against the ip implanted P388 leukemia in mice by change in […] at 500 mg/kg (treatment of 1qd schedule) dosage. The note with it: route intraperitoneal. Put shortly: as §6
The test system of assay [18] is P388. Nature of the assay: Antitumor activity was determined against the ip implanted P388 leukemia in mice by percent increase in life span at 60 mg/kg (1-5qd treatment schedule) dosage. The note with it: route intraperitoneal. Put shortly:
as §1

For assay [19], the system named is P388. In words: Antitumor activity against ip implanted P388 leukemia in mice expressed as active dose range (1 qd treatment schedule) required to produce increase in life span by >25% was determined; Range is 200-500. In a few lines:
as §2

Assay [20] concerns P388. In words: Antitumor activity against ip implanted P388 leukemia in mice expressed as active dose range (1-5qd treatment schedule) required to produce increase in life span by >25% was determined; Range is 40-80. In a few lines:
as §2

Assay [21] deals with P388. Nature of the assay: Antitumor activity was determined against the ip implanted P388 leukemia in mice by change in […] at 60 mg/kg (1-5qd treatment schedule) dosage. As to conditions: route intraperitoneal. In a few lines:
as §6

The test system of assay [22] is P388. The assay is described as §7. Also noted: unit: mg/kg. Put shortly:
as §2

Assay [23] deals with P388. In words: Antitumor activity was determined against the ip implanted P388 leukemia in mice by 45-day survivors in mice at 60 mg/kg (1-5qd treatment schedule) dosage. As to conditions: route intraperitoneal. In a few lines: as §1

For `CCCCCCCCCCCCCCCCOCC(COP(=O)(O)OP(=O)(O)OC[C@H]1O[C@@H](n2ccc(N)nc2=O)[C@@H](O)[C@@H]1O)OC(=O)CCCCCCCCCCCCCCC` (mixture of isomers), the T/C (as a rule, the result in the treated group divided by that in the control group, in per cent) in assay [1] was greater than 45%. Also, the Optimal dose turned out to be 133 mg in assay [2]; 300 mg in [5]; 80 mg in assay [9]; 100 mg in assay [10]; 400 mg/kg/day in [11]; 60 mg in assay [13]. Moreover, the results for the Weight change in assay [3] and in assay [12] were 1.47 g mouse-1 and -0.25 g mouse-1, respectively. In addition, the values for the ILS in [4] and in assay [7] were greater than 309 and 293, respectively. Further, the Survivors is given as 0 in assay [6] and 4 in [8].
Regarding `Nc1ccn([C@@H]2O[C@H](CO)[C@@H](O)[C@@H]2O)c(=O)n1` [CYTARABINE], the Survivors in assay [14] and in assay [6] was 0 in each case. Also, the Weight change in assay [3] stood at 2.37 g mouse-1; in assay [17], 0.72 g mouse-1. Besides, the Optimal dose stood at 500 mg in assay [5]; 200 mg in [9]; 300 mg in assay [10]; 400 mg/kg/day in assay [11]; 200 mg in assay [13]. Further, the ILS in assay [15] is 36; in assay [7], 19. This compound showed an Active dose range in assay [16] of 100 mg/kg/day.
For the compound `CCCCCCCCCCCCCCCCCCOCC(COP(=O)(O)OP(=O)(O)OC[C@H]1O[C@@H](n2ccc(N)nc2=O)[C@@H](O)[C@@H]1O)OC(=O)CCCCCCCCCCCCCCC` (mixture of isomers), the Optimal dose in assay [2] worked out at 67 mg; in [5], 500 mg; in [9], 100 mg; in assay [11] it was 400 mg/kg/day; in assay [22], 60 mg. The figures for the Survivors in assay [14], in [6] and in [23] were 4, 0 and 0, respectively. In addition, the figures for the Weight change in [3], in assay [21] and in [17] were -1 g mouse-1, -0.12 g mouse-1 and -0.07 g mouse-1, respectively. For the same compound, the ILS in assay [18] is 109; in assay [15] it was greater than 309; in assay [7] it was 257. The Active dose range in [19] worked out at 200 mg/kg/day; in assay [20] it was 40 mg/kg/day.
As for `CCCCCCCCCCCCCCCC(=O)OC[C@H](COP(=O)(O)OP(=O)(O)OC[C@H]1O[C@@H](n2ccc(N)nc2=O)[C@@H](O)[C@@H]1O)OC(=O)CCCCCCCCCCCCCCC`, the T/C in assay [1] is greater than 45%. In addition, the Optimal dose in assay [2] stood at 133 mg; in [5], 500 mg; in [9], 40 mg; in assay [10] it was 80 mg; in assay [11], 300 mg/kg/day; in assay [22] it was 60 mg. Also, the ILS in assay [4] and in assay [18] was greater than 309 each time. Besides, the values for the Active dose range in assay [19] and in assay [20] were 200 mg/kg/day and 40 mg/kg/day, respectively. For the same compound, the Survivors was determined as 4 in [8] and 5 in assay [23]. The Weight change in assay [21] is given as -1.92 g mouse-1; in [12] it was -1.43 g mouse-1.
